{"source": "ChEMBL document CHEMBL1132144", "about": "“Synthesis of 9-O-substituted derivatives of 9-hydroxy-5, 6-dimethyl-6H-pyrido[4,3-b]carbazole-1-carboxylic acid (2-(dimethylamino)ethyl)amide and their 10- and 11-methyl analogues with improved antitumor activity” (J Med Chem, 1999)", "key": {"[1]": {"test_system": "B16", "assay": "Inhibition of murine B16 melanoma cell proliferation measured by the MTT assay", "format": "functional, cell-based", "details": "Mus musculus", "outline": "(§1)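 Murine L1210 leukemia and B16 melanoma cells were grown in RPMI 1640 with 10% fetal calf serum, 2 mM L-glutamine, penicillin/streptomycin and 10 mM HEPES (pH 7.4). Cells were exposed to nine serial drug dilutions in triplicate for about four doubling times (L1210 48 h, B16 96 h), then read by microculture tetrazolium (MTT) assay. IC50 is the concentration halving optical density versus untreated controls, averaged over ≥2 independent experiments.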"}, "[2]": {"test_system": "L1210", "assay": "Inhibition of murine L1210 leukemia cell proliferation measured by the MTT assay", "format": "functional, cell-based", "details": "Mus musculus", "outline": "as §1"}, "[3]": {"test_system": "Mus musculus", "assay": "Long-term survivors among 7 mice infected with B16 melanoma, scored on day 90 at 320 mg/kg dose on day 1", "format": "functional"}, "[4]": {"test_system": "Mus musculus", "assay": "Long-term survivors among 7 mice infected with P388 leukemia, scored on day 60 at 320 mg/kg dose on day 1", "format": "functional", "outline": "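B6D2F1 mice in groups of 6–7 received 10^6 P388 cells ip on day 0. Dihydrochloride salts dissolved in water were injected iv on day 1 or on days 1, 5 and 9, at three doses and then five. Read-outs were % T/C (median survival treated/control × 100) and long-term survivors on day 60, both at the optimal dose (no toxic death, weight loss <20%).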"}, "[5]": {"test_system": "Mus musculus", "assay": "Percent median survival time of mice injected with P388 leukemia, at a intravenous compound dose of 80 mg/kg"}, "[6]": {"test_system": "Mus musculus", "assay": "Percent median survival time of mice injected with P388 leukemia, at a intravenous compound dose of 320 mg/kg"}, "[7]": {"test_system": "Mus musculus", "assay": "Long-term survivors among 6 mice infected with P388 leukemia, scored on day 60 at 80 mg/kg dose", "format": "functional", "outline": "(§2)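 B6D2F1 mice in groups of 6–7 were inoculated ip on day 0 with 10^6 P388 cells. Dihydrochloride salts were dissolved in water and given iv on day 1 or on days 1, 5 and 9. Doses ranged from a low nontoxic dose to a toxic one. Long-term survivors were counted at day 60.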"}, "[8]": {"test_system": "Mus musculus", "assay": "Long-term survivors among 6 mice infected with P388 leukemia, scored on day 60 at 40 mg/kg dose", "format": "functional", "outline": "as §2"}, "[9]": {"test_system": "Mus musculus", "assay": "Percent median survival time of mice intraperitoneally injected with P388 leukemia was determined from tested at 80 mg/kg at day1 dose to that of control", "format": "functional", "details": "route intraperitoneal", "outline": "(§3)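 P388 leukemia in B6D2F1 mice (groups of 6–7), 10^6 cells inoculated ip on day 0. Dihydrochloride salts were dissolved in water and given iv on day 1 or on days 1, 5, 9. Three doses were tested, then five if active. %T/C = median survival treated/control × 100, reported at the optimal dose (no toxic death, weight loss <20%), from one or two representative experiments.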"}, "[10]": {"test_system": "Mus musculus", "assay": "Percent median survival time of mice intraperitoneally injected with P388 leukemia was determined from tested at 40 mg/kg at day1,5,9 dose to that of control", "format": "functional", "details": "route intraperitoneal", "outline": "as §3"}, "[11]": {"test_system": "Mus musculus", "assay": "Percent median survival time of mice injected with B16 melanoma, at a intraperitoneal compound dose of 20 mg/kg"}, "[12]": {"test_system": "Mus musculus", "assay": "Long-term survivors among 6 mice infected with B16 melanoma, scored on day 90 at 10 mg/kg dose on day 1", "format": "functional"}, "[13]": {"test_system": "Mus musculus", "assay": "Long-term survivors among 6 mice infected with P388 leukemia, scored on day 60 at 10 mg/kg dose on day 1", "format": "functional", "outline": "as §2"}, "[14]": {"test_system": "Mus musculus", "assay": "Percent median survival time of mice injected with P388 leukemia, at a subcutaneous compound dose of 10 mg/kg", "format": "functional"}, "[15]": {"test_system": "Mus musculus", "assay": "Percent median survival time of mice injected with P388 leukemia, at a intravenous compound dose of 5 mg/kg"}, "[16]": {"test_system": "Mus musculus", "assay": "Percent median survival time of mice injected with B16 melanoma, at a intraperitoneal compound dose of 10 mg/kg"}, "[17]": {"test_system": "Mus musculus", "assay": "Long-term survivors among 7 mice infected with B16 melanoma, scored on day 90 at 20 mg/kg dose on day 1", "format": "functional"}, "[18]": {"test_system": "Mus musculus", "assay": "Long-term survivors among 7 mice infected with P388 leukemia, scored on day 90 at 20 mg/kg dose on day 1", "format": "functional"}, "[19]": {"test_system": "Mus musculus", "assay": "Percent median survival time of mice injected with P388 leukemia, at a subcutaneous compound dose of 20 mg/kg on day 1, 5, 9", "format": "functional"}, "[20]": {"test_system": "Mus musculus", "assay": "Long-term survivors among 12 mice infected with P388 leukemia, scored on day 60 at 10 mg/kg dose", "format": "functional", "outline": "as §2"}, "[21]": {"test_system": "Mus musculus", "assay": "Long-term survivors among 12 mice infected with P388 leukemia, scored on day 60 at 20 mg/kg dose", "format": "functional", "outline": "as §2"}, "[22]": {"test_system": "Mus musculus", "assay": "Percent median survival time of mice intraperitoneally injected with P388 leukemia was determined from tested at 10 mg/kg at day1,5,9 dose to that of control", "format": "functional", "outline": "as §3"}, "[23]": {"test_system": "Mus musculus", "assay": "Percent median survival time of mice intraperitoneally injected with P388 leukemia was determined from tested at 20 mg/kg at day1 dose to that of control", "format": "functional", "details": "route intraperitoneal", "outline": "as §3"}, "[24]": {"test_system": "Mus musculus", "assay": "Long-term survivors among 13 mice infected with B16 melanoma, scored on day 90 at 0.3-0.6 mg/kg dose"}, "[25]": {"test_system": "Mus musculus", "assay": "Percent median survival time of mice injected with B16 melanoma, at a intraperitoneal compound dose of 0.3-0.6 mg/kg"}, "[26]": {"test_system": "Mus musculus", "assay": "Long-term survivors among 12 mice infected with P388 leukemia, scored on day 60 at 320 mg/kg dose", "format": "functional", "outline": "as §2"}, "[27]": {"test_system": "Mus musculus", "assay": "Long-term survivors among 12 mice infected with P388 leukemia, scored on day 60 at 80 mg/kg dose", "format": "functional", "outline": "as §2"}, "[28]": {"test_system": "Mus musculus", "assay": "Percent median survival time of mice intraperitoneally injected with P388 leukemia was determined from tested at 80 mg/kg at day1,5,9 dose to that of control", "format": "functional", "details": "route intraperitoneal", "outline": "as §3"}}, "data": [{"smiles": "Cc1c2ccnc(C(=O)NCCN(C)C)c2cc2c3cc(OC(=O)CCC(NC(=O)OC(C)(C)C)C(=O)O)ccc3n(C)c12", "note": "(stereo not given)", "values": [{"measurement": "IC50", "setting": "[1]", "value": 4, "unit": "nM"}, {"measurement": "IC50", "setting": "[2]", "value": 89.3, "unit": "nM"}, {"measurement": "LTS", "setting": "[3]", "value": 0}, {"measurement": "LTS", "setting": "[4]", "value": 0}, {"measurement": "T/C", "setting": "[5]", "value": ">614", "unit": "%"}, {"measurement": "T/C", "setting": "[6]", "value": ">614", "unit": "%"}]}, {"smiles": "Cc1c2ccnc(C(=O)NCCN(C)C)c2cc2c3cc(OC(=O)N(C)C)ccc3n(C)c12", "values": [{"measurement": "IC50", "setting": "[1]", "value": 2670, "unit": "nM"}, {"measurement": "IC50", "setting": "[2]", "value": 1850, "unit": "nM"}, {"measurement": "LTS", "setting": "[7]", "value": 0}, {"measurement": "LTS", "setting": "[8]", "value": 0}, {"measurement": "T/C", "setting": "[9]", "value": 124, "unit": "%"}, {"measurement": "T/C", "setting": "[10]", "value": 119, "unit": "%"}, {"measurement": "T/C", "setting": "[11]", "value": 161, "unit": "%"}]}, {"smiles": "Cc1c2ccnc(C(=O)NCCN(C)C)c2cc2c3cc(OC(=O)CCC(=O)OCc4ccccc4)ccc3n(C)c12", "values": [{"measurement": "IC50", "setting": "[1]", "value": 9.9, "unit": "nM"}, {"measurement": "IC50", "setting": "[2]", "value": 47.4, "unit": "nM"}, {"measurement": "LTS", "setting": "[12]", "value": 1}, {"measurement": "LTS", "setting": "[13]", "value": 0}, {"measurement": "T/C", "setting": "[14]", "value": 111, "unit": "%"}, {"measurement": "T/C", "setting": "[15]", "value": 96, "unit": "%"}, {"measurement": "T/C", "setting": "[16]", "value": 169, "unit": "%"}]}, {"smiles": "CCOCCC(=O)Oc1ccc2c(c1)c1cc3c(C(=O)NCCN(C)C)nccc3c(C)c1n2C", "values": [{"measurement": "IC50", "setting": "[1]", "value": 3, "unit": "nM"}, {"measurement": "IC50", "setting": "[2]", "value": 5.7, "unit": "nM"}, {"measurement": "LTS", "setting": "[17]", "value": 0}, {"measurement": "LTS", "setting": "[18]", "value": 0}, {"measurement": "T/C", "setting": "[19]", "value": 222, "unit": "%"}, {"measurement": "T/C", "setting": "[16]", "value": 157, "unit": "%"}]}, {"smiles": "Cc1c(O)ccc2c1c1cc3c(C(=O)NCCN(C)C)nccc3c(C)c1n2C", "values": [{"measurement": "IC50", "setting": "[1]", "value": 0.2, "unit": "nM"}, {"measurement": "IC50", "setting": "[2]", "value": 3.5, "unit": "nM"}, {"measurement": "LTS", "setting": "[20]", "value": 0}, {"measurement": "LTS", "setting": "[21]", "value": 0}, {"measurement": "T/C", "setting": "[22]", "value": 223, "unit": "%"}, {"measurement": "T/C", "setting": "[23]", "value": 211, "unit": "%"}, {"measurement": "LTS", "setting": "[24]", "value": 0}, {"measurement": "T/C", "setting": "[25]", "value": 144, "unit": "%"}]}, {"smiles": "Cc1c2ccnc(C(=O)NCCN(C)C)c2cc2c3cc(OC(=O)OCCCC(=O)O)ccc3n(C)c12", "values": [{"measurement": "IC50", "setting": "[1]", "value": 4.8, "unit": "nM"}, {"measurement": "IC50", "setting": "[2]", "value": 64, "unit": "nM"}, {"measurement": "LTS", "setting": "[26]", "value": 8}, {"measurement": "LTS", "setting": "[27]", "value": 7}, {"measurement": "T/C", "setting": "[28]", "value": ">600", "unit": "%"}, {"measurement": "T/C", "setting": "[11]", "value": 167, "unit": "%"}]}]}
